Data published in the RNAGym collection of RNA variant scans (doi:10.1038/nmeth.2970).

B1: GFP aptamer (parent)
chain: GCUUCUGGACUGCGAUGGGAGCACGAAACGUCGUGGCGCAAUUGGGUGGGGAAAGUCCUUAAAAGAGGGCCACCACAGAAGC

Variants of: B1
Assay: HiTS-RAP
Conditions: with EGFP
Summary of the method: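 Aptamer templates containing a T7 promoter and ter site were sequenced on an Illumina GAIIx flowcell, transcribed in situ with T7 RNA polymerase and halted with GST-Tus for 30 minutes at 37°C. Clusters were imaged after 30 minutes at room temperature with EGFP-mOrange at 0.04 nM to 625 nM in fivefold steps. Kd was obtained from per-lane weighted Hill fits to decay-corrected, sequencing-normalised, per-sequence mean intensities, geometrically averaged over lanes. Three lanes entered that average, and non-rising sequences were given 125 nM.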
In the case of C29U C74U, the Kd is reported as 1.86 nM.
G65A gave a Kd of 12.4 nM.
In the case of G65U, the Kd is reported as ≥ 125 nM.
A26G C70U gave a Kd of 0.997 nM.
For G8A G14A, the Kd was 20.2 nM.
C13U C70U showed a Kd of 2.02 nM.
U60C showed a Kd of 16.6 nM.
For U31C A79G, the Kd was 3.52 nM.
With G7U the Kd was 23.4 nM.
U6G showed a Kd of 7.45 nM.
U6C gave a Kd of 8.4 nM.
Work on U6A yielded a Kd of 8.81 nM.
For G51A, the Kd was 8.55 nM.
G51U was tested, and the Kd was 28.8 nM.
C58U showed a Kd of 1.21 nM.
C29U U34C showed a Kd of 20.1 nM.
Work on C37U yielded a Kd of 19.1 nM.
With C37A the Kd was 5.05 nM.
In the case of G69A, the Kd is reported as ≥ 125 nM.
In the case of G69C, the Kd is reported as ≥ 125 nM.
For G67C, the Kd was 11.8 nM.
In the case of C76U, the Kd is reported as 37.1 nM.
In the case of A20G U60A, the Kd is reported as 7.33 nM.
G30A C74U showed a Kd of 5.86 nM.
A40C was tested, and the Kd was ≥ 125 nM.
For A15G A28G, the Kd was 3.9 nM.
A9U was tested, and the Kd was 6.86 nM.
Variant A66G C74U has a Kd of 12.3 nM.
In the case of A66G, the Kd is reported as 11.2 nM.
For A40G A77G, the Kd was 4.67 nM.
In the case of G25A C74U, the Kd is reported as 4.63 nM.
For A54C, the Kd was ≥ 125 nM.
In the case of A54G, the Kd is reported as 65.4 nM.
A54U was tested, and the Kd was ≥ 125 nM.
Work on A27G A75G yielded a Kd of 5.08 nM.
G8C was tested, and the Kd was 61.5 nM.
Work on A28G C58U yielded a Kd of 1.28 nM.
C10U C32U was tested, and the Kd was 6.54 nM.
A72G was tested, and the Kd was 3.33 nM.
A72U was tested, and the Kd was 17.7 nM.
C10U A23G gave a Kd of 5.08 nM.
U43A gave a Kd of 5.22 nM.
Variant U43G has a Kd of 19.5 nM.
A27G U34C was tested, and the Kd was 9.07 nM.
In the case of A28G G46A, the Kd is reported as 14.2 nM.
A41U gave a Kd of 4.87 nM.
With A41C the Kd was 10.1 nM.
For A41G, the Kd was 5.96 nM.
Work on G30A C73U yielded a Kd of 0.856 nM.
In the case of G38A, the Kd is reported as 28 nM.
Work on G38C yielded a Kd of 83.5 nM.
In the case of A27C, the Kd is reported as 4.47 nM.
C13U A41G showed a Kd of 10 nM.
A23G A27G showed a Kd of 5.79 nM.
For C57G, the Kd was ≥ 125 nM.
With C57A the Kd was ≥ 125 nM.
With G12C the Kd was 30.6 nM.
In the case of A72G C74U, the Kd is reported as 7.35 nM.
In the case of A26G C73U, the Kd is reported as 5.43 nM.
C29G was tested, and the Kd was 4.09 nM.
C29A was tested, and the Kd was 3.32 nM.
With A20G A28G the Kd was 15.5 nM.
G45A gave a Kd of 28.2 nM.
Variant U42C C74U has a Kd of 1.05 nM.
In the case of C71G, the Kd is reported as 37.3 nM.
C71U was tested, and the Kd was 14.5 nM.
For U59G, the Kd was 6.85 nM.
In the case of U59A, the Kd is reported as 10.1 nM.
With A63U the Kd was ≥ 125 nM.
Work on A52C yielded a Kd of 43.6 nM.
A52G was tested, and the Kd was 12.3 nM.
For C13U A40G, the Kd was 3 nM.
U31C G44A was tested, and the Kd was 1.82 nM.
C13U A26G showed a Kd of 2.37 nM.
U56C was tested, and the Kd was ≥ 125 nM.
G25A A27G was tested, and the Kd was 5.68 nM.
In the case of A26G C32U, the Kd is reported as 5.01 nM.
In the case of U3A, the Kd is reported as 3.51 nM.
In the case of C73U, the Kd is reported as 6.59 nM.
Variant C73G has a Kd of 7.26 nM.
Work on G68C yielded a Kd of 55.4 nM.
G68A gave a Kd of 27.5 nM.
In the case of G36C, the Kd is reported as ≥ 125 nM.
In the case of G36A, the Kd is reported as 63.3 nM.
In the case of U42C U47C, the Kd is reported as 19.6 nM.
C10U C13U gave a Kd of 15.1 nM.
A20G A27G was tested, and the Kd was 4.69 nM.
Work on G33A A79G yielded a Kd of 11.9 nM.
In the case of A15G A27G, the Kd is reported as 5.3 nM.
For C24G, the Kd was 13.2 nM.
For C13U C58U, the Kd was 0.942 nM.
G78C gave a Kd of 43.8 nM.
For G78U, the Kd was 6.2 nM.
